In ChEMBL document CHEMBL3588850, “Multivalent Amino Sugars to Recognize Different TAR RNA Conformations” (Medchemcomm, 2014):
Activity calls are given as the source filed them. The calls are words filed in the database; no cut-off is given here.

Assays:
Nucleic Acid [1] = experiment: Binding affinity to HIV1 TAR RNA tetraloop mutant at pH 6.8 by ethidium bromide displacement assay; type: nucleic-acid assay, Human immunodeficiency virus 1
In short: (§1)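 Synthetic 2′-ACE-protected TAR RNA, deprotected, heated 98 °C 5 min, then ice-cooled 15 min. TAR RNA at 200 nM/strand with ethidium bromide 5 μM in 100 mM KCl, 10 mM SC, 0.5 mM EDTA, pH 6.8. Ligand added stepwise, ≤4% v/v. Excitation 545 nm, emission 580–660 nm, intensity at 610 nm normalized. IC50 from sigmoidal fit of fraction EtBr displaced vs log ligand; association constants from Scatchard analysis.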

Nucleic Acid [2] = experiment: Induction of conformational changes in HIV1 TAR RNA U3 bulge mutant aassessed as changes in 210 to 220 nm region using 1 molar equivalents of compound at pH 6.8 by CD spectroscopy; type: nucleic-acid assay; details: Human immunodeficiency virus 1
In short: (§2)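 Spectra recorded before and after adding 1 molar equivalent ligand (≤1% v/v, in buffer). Scan 325–200 nm at 500 nm/min, 1 nm bandwidth, 1 cm cuvette, 20 °C. Each spectrum is the average of 10 scans; ΔCD plotted.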

Nucleic Acid [3] = experiment: Binding affinity to wild type HIV1 TAR RNA assessed as association constant at pH 6.8 by ethidium bromide displacement assay based Scatchard analysis method; type: nucleic-acid assay; details: Human immunodeficiency virus 1
In short: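 Ethidium bromide displacement: 5 μM EtBr with TAR RNA at 200 nM/strand (under 20% of EtBr bound) in 100 mM KCl, 10 mM SC, 0.5 mM EDTA, pH 6.8. Ligand added in concentrated aliquots, at most 4% v/v. Excitation 545 nm, emission 580–660 nm, intensity at 610 nm. Association constant obtained by Scatchard analysis of the titration data.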

Nucleic Acid [4] = experiment: Induction of conformational changes in wild type HIV1 TAR RNA assessed as increase in intensity in 265 nm region using 1 molar equivalents of compound at pH 6.8 by CD spectroscopy; type: nucleic-acid assay; details: Human immunodeficiency virus 1
Nucleic Acid [5] = experiment: Binding affinity to HIV1 TAR RNA bulgeless tetraloop mutant assessed as association constant at pH 6.8 by ethidium bromide displacement assay based Scatchard analysis method; type: nucleic-acid assay; details: Human immunodeficiency virus 1; in short: as §1
Nucleic Acid [6] = experiment: Induction of conformational changes in HIV1 TAR RNA U3 bulge mutant assessed as induction of red shift in CD spectra region using 1 molar equivalents of compound at pH 6.8 by CD spectroscopy; type: nucleic-acid assay; details: Human immunodeficiency virus 1; in short: as §2
Nucleic Acid [7] = experiment: Induction of conformational changes in HIV1 TAR RNA bulgeless tetraloop mutant assessed as changes in 210 to 220 nm region using 1 molar equivalents of compound at pH 6.8 by CD spectroscopy; type: nucleic-acid assay; details: Human immunodeficiency virus 1; in short: as §2
Nucleic Acid [8] = experiment: Binding affinity to HIV1 TAR RNA U3 bulge mutant at pH 6.8 by ethidium bromide displacement assay; type: nucleic-acid assay, Human immunodeficiency virus 1; in short: as §1
Nucleic Acid [9] = experiment: Induction of conformational changes in HIV1 TAR RNA bulgeless tetraloop mutant assessed as induction of red shift in CD spectra region using 1 molar equivalents of compound at pH 6.8 by CD spectroscopy; type: nucleic-acid assay; details: Human immunodeficiency virus 1; in short: as §2
Nucleic Acid [10] = experiment: Induction of conformational changes in HIV1 TAR RNA tetraloop mutant assessed as induction of red shift in CD spectra region using 1 molar equivalents of compound at pH 6.8 by CD spectroscopy; type: nucleic-acid assay; details: Human immunodeficiency virus 1; in short: as §2
Nucleic Acid [11] = experiment: Induction of conformational changes in HIV1 TAR RNA bulgeless mutant assessed as changes in 210 to 220 nm region using 1 molar equivalents of compound at pH 6.8 by CD spectroscopy; type: nucleic-acid assay; details: Human immunodeficiency virus 1; in short: as §2
Nucleic Acid [12] = experiment: Induction of conformational changes in HIV1 TAR RNA tetraloop mutant assessed as changes in 260 to 270 nm region using 1 molar equivalents of compound at pH 6.8 by CD spectroscopy; type: nucleic-acid assay; details: Human immunodeficiency virus 1; in short: as §2
Nucleic Acid [13] = experiment: Induction of conformational changes in HIV1 TAR RNA tetraloop mutant assessed as changes in 210 to 220 nm region using 1 molar equivalents of compound at pH 6.8 by CD spectroscopy; type: nucleic-acid assay; details: Human immunodeficiency virus 1; in short: as §2
[14] = test system: Human immunodeficiency virus 1; experiment: Induction of thermal stability changes in wild type HIV1 TAR RNA assessed as change in melting temperature using 1 molar equivalents of compound pre-incubated for 4 hrs at pH 6.8 at 4 degC before test by UV thermal denaturation assay
Nucleic Acid [15] = experiment: Induction of conformational changes in HIV1 TAR RNA bulgeless mutant assessed as changes in 260 to 270 nm region using 1 molar equivalents of compound at pH 6.8 by CD spectroscopy; type: nucleic-acid assay; details: Human immunodeficiency virus 1; in short: as §2
Nucleic Acid [16] = experiment: Binding affinity to HIV1 TAR RNA U3 bulge mutant at assessed as association constant at pH 6.8 by ethidium bromide displacement assay based Scatchard analysis method; type: nucleic-acid assay; details: Human immunodeficiency virus 1; in short: as §1
Nucleic Acid [17] = experiment: Induction of conformational changes in wild type HIV1 TAR RNA assessed as changes in 210 to 220 nm region using 1 molar equivalents of compound at pH 6.8 by CD spectroscopy; type: nucleic-acid assay; details: Human immunodeficiency virus 1
[18] = test system: Human immunodeficiency virus 1; experiment: Induction of thermal stability changes in HIV1 TAR RNA bulgeless mutant assessed as change in melting temperature using 1 molar equivalents of compound pre-incubated for 4 hrs at pH 6.8 at 4 degC before test by UV thermal denaturation assay
In short: (§3)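 TAR RNA mutants at 1 μM/strand mixed with 1 or 2 molar equivalents of ligand in 100 mM KCl, 10 mM SC, 0.5 mM EDTA, pH 6.8, then held 4 h at 4 °C. Absorbance at 260 nm in 1 cm cuvettes, 15–100 °C, heating 0.3 °C/min. Tm taken from first-derivative plots and compared with the no-ligand sample.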

Nucleic Acid [19] = experiment: Induction of conformational changes in HIV1 TAR RNA bulgeless tetraloop mutant assessed as changes in 260 to 270 nm region using 1 molar equivalents of compound at pH 6.8 by CD spectroscopy; type: nucleic-acid assay; details: Human immunodeficiency virus 1; in short: as §2
[20] = test system: Human immunodeficiency virus 1; experiment: Induction of thermal stability changes in HIV1 TAR RNA tetraloop mutant assessed as change in melting temperature using 1 molar equivalents of compound pre-incubated for 4 hrs at pH 6.8 at 4 degC before test by UV thermal denaturation assay; in short: as §3
Nucleic Acid [21] = experiment: Binding affinity to wild type HIV1 TAR RNA at pH 6.8 by ethidium bromide displacement assay; type: nucleic-acid assay, Human immunodeficiency virus 1
In short: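 TAR RNA (200 nM/strand) and EtBr (5 μM) in 100 mM KCl, 10 mM SC, 0.5 mM EDTA, pH 6.8, titrated with ligand aliquots (at most 4% v/v). Fluorescence excited at 545 nm and read at 610 nm. IC50 is the ligand concentration that displaces 50% of EtBr, taken from a sigmoidal fit of fraction displaced versus log ligand concentration.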

[22] = test system: Human immunodeficiency virus 1; experiment: Induction of thermal stability changes in HIV1 TAR RNA bulgeless tetraloop mutant assessed as change in melting temperature using 1 molar equivalents of compound pre-incubated for 4 hrs at pH 6.8 at 4 degC before test by UV thermal denaturation assay; in short: as §3
Nucleic Acid [23] = experiment: Binding affinity to HIV1 TAR RNA tetraloop mutant assessed as induction of imino chemical shifts changes by NMR spectroscopy; type: nucleic-acid assay; details: Human immunodeficiency virus 1
Nucleic Acid [24] = experiment: Binding affinity to HIV1 TAR RNA bulgeless mutant assessed as association constant at pH 6.8 by ethidium bromide displacement assay based Scatchard analysis method; type: nucleic-acid assay; details: Human immunodeficiency virus 1; in short: as §1
Nucleic Acid [25] = experiment: Binding affinity to HIV1 TAR RNA bulgeless tetraloop mutant at pH 6.8 by ethidium bromide displacement assay; type: nucleic-acid assay, Human immunodeficiency virus 1; in short: as §1
Nucleic Acid [26] = experiment: Binding affinity to HIV1 TAR RNA tetraloop mutant assessed as association constant at pH 6.8 by ethidium bromide displacement assay based Scatchard analysis method; type: nucleic-acid assay; details: Human immunodeficiency virus 1; in short: as §1
Nucleic Acid [27] = experiment: Induction of conformational changes in HIV1 TAR RNA U3 bulge mutant aassessed as changes in 260 to 270 nm region using 1 molar equivalents of compound at pH 6.8 by CD spectroscopy; type: nucleic-acid assay; details: Human immunodeficiency virus 1; in short: as §2
[28] = test system: Human immunodeficiency virus 1; experiment: Induction of thermal stability changes in HIV1 TAR RNA U3 bulge mutant assessed as change in melting temperature using 1 molar equivalents of compound pre-incubated for 4 hrs at pH 6.8 at 4 degC before test by UV thermal denaturation assay; in short: as §3
Nucleic Acid [29] = experiment: Induction of conformational changes in HIV1 TAR RNA bulgeless mutant assessed as induction of red shift in CD spectra region using 1 molar equivalents of compound at pH 6.8 by CD spectroscopy; type: nucleic-acid assay; details: Human immunodeficiency virus 1; in short: as §2
Nucleic Acid [30] = experiment: Binding affinity to wild type HIV1 TAR RNA assessed as induction of chemical shifts changes of GH1 and UH3 regions by NMR spectroscopy; type: nucleic-acid assay; details: Human immunodeficiency virus 1
In short: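 Imino-region 1D 1H jump-return echo spectra recorded at 298 K on an 850 MHz instrument with a cryoprobe, with increasing amounts of ligand added.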

Nucleic Acid [31] = experiment: Binding affinity to HIV1 TAR RNA bulgeless mutant at pH 6.8 by ethidium bromide displacement assay; type: nucleic-acid assay, Human immunodeficiency virus 1; in short: as §1

SMILES	IC50 (Nucleic Acid [1]) [nM]	K (Nucleic Acid [3])	Activity (Nucleic Acid [4])	K (Nucleic Acid [5])	IC50 (Nucleic Acid [8]) [nM]	K (Nucleic Acid [16])	Activity (Nucleic Acid [17])	IC50 (Nucleic Acid [21]) [nM]	K (Nucleic Acid [24])	IC50 (Nucleic Acid [25]) [nM]	K (Nucleic Acid [26])	IC50 (Nucleic Acid [31]) [nM]	further results
NC[C@@H]1O[C@H](O[C@H]2[C@@H](O)[C@H](O[C@@H]3[C@@H](O)[C@H](N)C[C@H](N)[C@H]3O[C@H]3O[C@H](CN)[C@@H](O)[C@H](O)[C@H]3N)O[C@@H]2Cn2cc(COCc3cn(C[C@H]4O[C@@H](O[C@@H]5[C@@H](O)[C@H](N)C[C@H](N)[C@H]5O[C@H]5O[C@H](CN)[C@@H](O)[C@H](O)[C@H]5N)[C@H](O)[C@@H]4O[C@H]4O[C@@H](CN)[C@@H](O)[C@H](O)[C@H]4N)nn3)nn2)[C@H](N)[C@@H](O)[C@@H]1O	156	1.2 ×10⁸ /M	inactive	2.3 ×10⁸ /M	186	1.6 ×10⁷ /M	Active	112	7.5 ×10⁷ /M	122	2.7 ×10⁷ /M		Activity (Nucleic Acid [2]): Active; Activity (Nucleic Acid [6]): Active; Activity (Nucleic Acid [7]): inactive; Activity (Nucleic Acid [9]): Active; Activity (Nucleic Acid [10]): Active; Activity (Nucleic Acid [11]): inactive; Activity (Nucleic Acid [12]): Active; Activity (Nucleic Acid [13]): inactive; ΔTm [14]: 10.2 °C; Activity (Nucleic Acid [15]): Active; ΔTm [18]: 5 °C; Activity (Nucleic Acid [19]): Active; ΔTm [20]: 6 °C; ΔTm [22]: > 5 °C; Activity (Nucleic Acid [23]): Active; Activity (Nucleic Acid [27]): Active; ΔTm [28]: 8.5 °C; Activity (Nucleic Acid [29]): Active; Activity (Nucleic Acid [30]): Dose-dependent effect
NC[C@@H]1O[C@H](O[C@H]2[C@@H](O)[C@H](O[C@@H]3[C@@H](O)[C@H](N)C[C@H](N)[C@H]3O[C@H]3O[C@H](CN)[C@@H](O)[C@H](O)[C@H]3N)O[C@@H]2Cn2cc(-c3cccc(-c4cn(C[C@H]5O[C@@H](O[C@@H]6[C@@H](O)[C@H](N)C[C@H](N)[C@H]6O[C@H]6O[C@H](CN)[C@@H](O)[C@H](O)[C@H]6N)[C@H](O)[C@@H]5O[C@H]5O[C@@H](CN)[C@@H](O)[C@H](O)[C@H]5N)nn4)c3)nn2)[C@H](N)[C@@H](O)[C@@H]1O	180	1.4 ×10⁸ /M	Active	6.9 ×10⁷ /M	244		Active	110	1 ×10⁸ /M	142	1.3 ×10⁷ /M	130	
C/C(CCc1cn(C[C@H]2O[C@@H](O[C@@H]3[C@@H](O)[C@H](N)C[C@H](N)[C@H]3O[C@H]3O[C@H](CN)[C@@H](O)[C@H](O)[C@H]3N)[C@H](O)[C@@H]2O[C@H]2O[C@@H](CN)[C@@H](O)[C@H](O)[C@H]2N)nn1)=C(/C)CCc1cn(C[C@H]2O[C@@H](O[C@@H]3[C@@H](O)[C@H](N)C[C@H](N)[C@H]3O[C@H]3O[C@H](CN)[C@@H](O)[C@H](O)[C@H]3N)[C@H](O)[C@@H]2O[C@H]2O[C@@H](CN)[C@@H](O)[C@H](O)[C@H]2N)nn1	210	1.1 ×10⁷ /M		2.8 ×10⁷ /M	338	2.6 ×10⁶ /M		146	3.6 ×10⁷ /M	162	3.5 ×10⁶ /M	142	
